# Measurements from different studies.
# Lines come from different studies, so protocols differ.
# Target: Calcium/calmodulin-dependent protein kinase kinase 1 (CAMKK1, Homo sapiens, UniProt Q8N5S9)
SMILES,test,setting,endpoint,value
Cn1cc(-c2cccc(N3CCc4c(sc5c4CC(C)(C)C5)C3=O)c2CO)cc(Nc2ccncn2)c1=O,"enzyme activity, inhibitor",1 µM,inhibition,4%
CC(C)(C)c1cc(C=C(C#N)C#N)cc(Br)c1O,"enzyme activity, inhibitor",0.5 µM,remaining activity,120%
Cc1nn(C)cc1-c1nc2c(N3CCN(Cc4ccc(Cl)cc4)CC3)c(Cl)cnc2[nH]1,"binding, competition with immobilised ligand",1 µM,remaining binding,100%
O=c1[nH]c2ccccc2n1C1CCN(Cc2ccc(-c3[nH]c4cc5ncnc5cc4nc3-c3ccccc3)cc2)CC1,cell-free assay,0.5 µM,remaining signal,117%
Cn1cncc1[C@](O)(COc1ccc(C#N)cc1-c1ccc(OC(F)(F)F)cc1)c1ccc(C#N)cc1,"cell-free assay, competition with immobilised ligand",1 µM,remaining binding,77%
COc1ncccc1-c1cnn2ccc(N3CCN(C(=O)OC(C)C)CC3)nc12,"binding, competition with immobilised ligand",1 µM,remaining binding,77%
Nc1ncc(-c2nc(N3CCOCC3)nc(N3CCOCC3)n2)c(C(F)F)n1,"binding, competition with immobilised ligand",10 µM,remaining binding,70%
N#CC1(c2ccccn2)CCN(Cc2cc(C(=O)O)c(=O)n3ccccc23)CC1,"cell-free assay, competition with immobilised ligand",1 µM,remaining binding,100%
